From ChEMBL document CHEMBL1143136 (J Med Chem, 2008)
Where a SMILES comes first, the peptide text is derived from it. The star is where a group is joined. Trt = c1ccc(C(c2ccccc2)(c2ccccc2)*)cc1

Experiments:
HeLa [1] = test: Cell cycle arrest in human HeLa cells assessed as accumulation at G2/M phase at 5 uM after 24 hrs; type: functional
Outline: (§1)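 HeLa cells grown in DMEM with 10% FBS at 37 °C, 5% CO2, in 60 mm dishes, exposed to drug for 24 h. Drugs were diluted in medium from 50 mM DMSO stocks. Cells were fixed in 90% methanol at −20 °C and stained with propidium iodide. Flow cytometry gave the percentage of cells with 4N DNA content (G2/M).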

HeLa [2] = test: Cell cycle arrest in human HeLa cells assessed as accumulation at G2/M phase at 1 uM after 24 hrs; type: functional; outline: as §1
HeLa [3] = test: Induction of mitotic arrest in human HeLa cells assessed as monoastral spindle formation after 24 hrs; type: functional, cell-based
HeLa [4] = test: Induction of mitotic arrest in human HeLa cells at 1 uM assessed as MPM2 antibody positive cells after 24 hrs; type: functional
Outline: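 HeLa cells (DMEM, 10% FBS, 37 °C, 5% CO2) were drug-treated for 24 h, then fixed in 90% methanol at −20 °C. They were labelled with MPM-2 mitotic phospho-epitope antibody plus FITC anti-mouse IgG, and with propidium iodide. Two-dimensional flow cytometry gave the percentage of 4N-arrested cells that were MPM2-positive.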

HeLa [5] = test: Induction of mitotic arrest in human HeLa cells after 24 hrs; type: functional, cell-based
Outline: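 A concentration series was given to HeLa cells for 24 h (DMEM, 10% FBS, 37 °C, 5% CO2). Cells were fixed in methanol at −20 °C, then stained with MPM-2 antibody/FITC secondary and propidium iodide. Two-dimensional flow cytometry followed.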

cells = details: Homo sapiens, NCI60

**Q.** What does the source list for `COC(=O)[C@@H](N)CSC(c1ccccc1)(c1ccccc1)c1ccccc1`?
**A.** Activity (HeLa [1]): 72.4%; Activity (HeLa [2]): 20.2%; EC50 (HeLa [3]): 1080 nM

**Q.** Which Activity (HeLa [1]) does the source give for `CCCCC(SC[C@H](N)C(=O)O)(c1ccccc1)c1ccccc1` here?
**A.** The Activity was 71.1%.

**Q.** What about the Activity (HeLa [2]) of the same compound?
**A.** Its Activity is 19.1%.

**Q.** And the EC50 (HeLa [3])?
**A.** The EC50 was 1400 nM.

**Q.** With `CC(C)C(SC[C@H](N)C(=O)O)(c1ccccc1)c1ccccc1` as the compound, how does the Activity (HeLa [1]) read?
**A.** Its Activity is 59.1%.

**Q.** And the Activity (HeLa [2])?
**A.** Its Activity is 22.6%.

**Q.** And the EC50 (HeLa [3])?
**A.** Its EC50 is 1080 nM.

**Q.** Which EC50 (HeLa [3]) does the source give for `N[C@@H](CSC(c1ccccc1)(c1ccc(CO)cc1)c1ccc(CO)cc1)C(=O)O` here?
**A.** The EC50 was greater than 5000 nM.

**Q.** With `N[C@@H](CSC(c1ccccc1)(c1ccccc1)c1ccc2c(c1)OCO2)C(=O)O` as the compound, how does the Activity (HeLa [1]) read?
**A.** Its Activity is 68%.

**Q.** What about the Activity (HeLa [2]) of the same compound?
**A.** The Activity was 24.3%.

**Q.** What about the EC50 (HeLa [3]) of the same compound?
**A.** Its EC50 is 1370 nM.

**Q.** For `N[C@@H](CSC(c1ccccc1)(c1ccccc1)c1ccc2ccccc2c1)C(=O)O`, which Activity (HeLa [2]) is on record?
**A.** Its Activity is 68.1%.

**Q.** What about the Activity (HeLa [4]) of the same compound?
**A.** The Activity was 79.9%.

**Q.** And the EC50 (HeLa [5])?
**A.** The EC50 was 600 nM.

**Q.** And the EC50 (HeLa [3])?
**A.** The EC50 was 330 nM.

**Q.** For `N[C@@H](CSC1(c2ccccc2)c2ccccc2-c2ccccc21)C(=O)O`, which EC50 (HeLa [3]) is on record?
**A.** The EC50 was greater than 5000 nM.

**Q.** For `NCCCSC(c1ccccc1)(c1ccccc1)c1ccccc1`, which EC50 (HeLa [3]) is on record?
**A.** The EC50 was greater than 5000 nM.

**Q.** With `N[C@@H](CSC1(c2ccc(F)cc2)c2ccccc2-c2ccccc21)C(=O)O` as the compound, how does the EC50 (HeLa [3]) read?
**A.** Its EC50 is greater than 5000 nM.

**Q.** What does the source list for `N[C@@H](CSC(c1ccccc1)(c1ccccc1)C1CCCCC1)C(=O)O`?
**A.** Activity (HeLa [1]): 55.2%; Activity (HeLa [2]): 19.9%; EC50 (HeLa [3]): 1850 nM

**Q.** Which EC50 (HeLa [3]) does the source give for `N[C@@H](CSC(c1ccccc1)(c1ccccc1)c1ccc(O)cc1)C(=O)O` here?
**A.** The EC50 was greater than 5000 nM.

**Q.** For `NCCCCSC(c1ccccc1)(c1ccccc1)c1ccccc1`, which EC50 (HeLa [3]) is on record?
**A.** Its EC50 is greater than 5000 nM.

**Q.** With `N[C@@H](CSC(c1ccccc1)(c1ccccc1)c1ccccc1)C(=O)NCC(=O)O` as the compound, how does the EC50 (HeLa [3]) read?
**A.** Its EC50 is greater than 5000 nM.

**Q.** With `N[C@@H](CSC1(c2ccc(Cl)cc2)c2ccccc2-c2ccccc21)C(=O)O` as the compound, how does the EC50 (HeLa [3]) read?
**A.** Its EC50 is greater than 5000 nM.

**Q.** With `CC(=O)N[C@@H](CSC1(c2ccccc2)c2ccccc2-c2ccccc21)C(=O)O` as the compound, how does the EC50 (HeLa [3]) read?
**A.** Its EC50 is greater than 5000 nM.

**Q.** With `COc1ccc(C(SC[C@H](N)C(=O)O)(c2ccccc2)c2ccc(OC)cc2)cc1` as the compound, how does the EC50 (HeLa [3]) read?
**A.** Its EC50 is greater than 5000 nM.

**Q.** With `N[C@@H](CSC(c1ccccc1)(c1ccc(-c2ccccc2)cc1)c1ccc(-c2ccccc2)cc1)C(=O)O` as the compound, how does the EC50 (HeLa [3]) read?
**A.** Its EC50 is greater than 5000 nM.

**Q.** With `N[C@@H](CSC(c1ccccc1)(c1ccccc1)c1cccc2ccccc12)C(=O)O` as the compound, how does the EC50 (HeLa [3]) read?
**A.** Its EC50 is greater than 5000 nM.

**Q.** With `COc1ccc(C(SC[C@H](N)C(=O)O)(c2ccccc2)c2ccccc2)cc1` as the compound, how does the Activity (HeLa [2]) read?
**A.** Its Activity is 69%.

**Q.** What about the Activity (HeLa [4]) of the same compound?
**A.** The Activity was 81.6%.

**Q.** And the EC50 (HeLa [5])?
**A.** The EC50 was 300 nM.

**Q.** And the EC50 (HeLa [3])?
**A.** The EC50 was 200 nM.

**Q.** For `CCC(SC[C@H](N)C(=O)O)(c1ccccc1)c1ccccc1`, which EC50 (HeLa [3]) is on record?
**A.** Its EC50 is greater than 5000 nM.

**Q.** With `CC(SC[C@H](N)C(=O)O)(c1ccccc1)c1ccccc1` as the compound, how does the EC50 (HeLa [3]) read?
**A.** The EC50 was greater than 5000 nM.

**Q.** What does the source list for `NCCSC(c1ccccc1)(c1ccccc1)c1ccccc1`?
**A.** Activity (HeLa [1]): 65.8%; Activity (HeLa [2]): 21.1%; EC50 (HeLa [3]): 1080 nM

**Q.** Which EC50 (HeLa [3]) does the source give for `CC(C)(SC(c1ccccc1)(c1ccccc1)c1ccccc1)C(N)C(=O)O` (centres undefined) here?
**A.** Its EC50 is greater than 5000 nM.

**Q.** What does the source list for `N[C@@H](CSC(c1ccccc1)(c1ccccc1)c1ccc(Cl)cc1)C(=O)O`?
**A.** Activity (HeLa [1]): 74.7%; Activity (HeLa [2]): 48.5%; EC50 (HeLa [5]): 660 nM; EC50 (HeLa [3]): 510 nM

**Q.** Which results are given for `Cc1ccc(C(SC[C@H](N)C(=O)O)(c2ccccc2)c2ccc(C)cc2)cc1`?
**A.** Activity (HeLa [1]): 70.9%; Activity (HeLa [2]): 50.8%; EC50 (HeLa [5]): 1000 nM; EC50 (HeLa [3]): 530 nM

**Q.** Which EC50 (HeLa [3]) does the source give for `O=C(O)C(CSC(c1ccccc1)(c1ccccc1)c1ccccc1)/N=C/c1cccs1` (centres undefined) here?
**A.** Its EC50 is greater than 5000 nM.

**Q.** Which EC50 (HeLa [3]) does the source give for `CC(NC(=O)[C@@H](N)CSC(c1ccccc1)(c1ccccc1)c1ccccc1)C(=O)O` (some centres undefined) here?
**A.** Its EC50 is greater than 5000 nM.

**Q.** For `Cc1ccc(C(SC[C@H](N)C(=O)O)(c2ccc(C)cc2)c2ccc(C)cc2)cc1`, which Activity (HeLa [1]) is on record?
**A.** Its Activity is 34.1%.

**Q.** What about the EC50 (HeLa [3]) of the same compound?
**A.** The EC50 was 3100 nM.

**Q.** With `Cc1ccc(C2(SC[C@H](N)C(=O)O)c3ccccc3-c3ccccc32)cc1` as the compound, how does the EC50 (HeLa [3]) read?
**A.** Its EC50 is greater than 5000 nM.

**Q.** With `N[C@@H](CSC(c1ccccc1)(c1ccccc1)c1ccc(CO)cc1)C(=O)O` as the compound, how does the EC50 (HeLa [3]) read?
**A.** The EC50 was greater than 5000 nM.

**Q.** What does the source list for `N[C@@H](CSC(c1ccccc1)(c1ccccc1)c1ccc(Br)cc1)C(=O)O`?
**A.** Activity (HeLa [2]): 68.7%; Activity (HeLa [4]): 77.4%; EC50 (HeLa [5]): 450 nM; EC50 (HeLa [3]): 310 nM

**Q.** Which results are given for `N[C@@H](CSC(c1ccccc1)(c1ccccc1)c1ccc(F)cc1)C(=O)O`?
**A.** Activity (HeLa [1]): 68.8%; Activity (HeLa [2]): 24%; EC50 (HeLa [3]): 1550 nM

**Q.** With `N[C@@H](COC(c1ccccc1)(c1ccccc1)c1ccccc1)C(=O)O` as the compound, how does the EC50 (HeLa [3]) read?
**A.** The EC50 was greater than 5000 nM.

**Q.** Which EC50 (HeLa [3]) does the source give for `N[C@@H](CSC1(c2cccc3ccccc23)c2ccccc2-c2ccccc21)C(=O)O` here?
**A.** The EC50 was greater than 5000 nM.

**Q.** Which results are given for `Cc1ccc(C(SC[C@H](N)C(=O)O)(c2ccccc2)c2ccccc2)cc1`?
**A.** Activity (HeLa [2]): 71%; Activity (HeLa [4]): 84.1%; EC50 (HeLa [5]): 330 nM; EC50 (HeLa [3]): 210 nM

**Q.** Which EC50 (HeLa [3]) does the source give for `N[C@@H](CSC(c1ccccc1)c1ccccc1)C(=O)O` here?
**A.** Its EC50 is greater than 5000 nM.

**Q.** For `N[C@@H](CSC(c1ccccc1)(c1ccccc1)c1ccccc1)C(=O)OC(c1ccccc1)c1ccccc1`, which EC50 (HeLa [3]) is on record?
**A.** Its EC50 is greater than 5000 nM.

**Q.** For `N[C@@H](CSC(c1ccccc1)(c1ccccc1)c1ccccc1)C(=O)N[C@@H](CSC(c1ccccc1)(c1ccccc1)c1ccccc1)C(=O)O` (H-Cys(Trt)-Cys(Trt)-OH), which EC50 (HeLa [3]) is on record?
**A.** Its EC50 is greater than 5000 nM.

**Q.** With `COC(=O)[C@H](CC(C)C)NC(=O)[C@@H](N)CSC(c1ccccc1)(c1ccccc1)c1ccccc1` (H-Cys(Trt)-Leu-OMe) as the compound, how does the EC50 (HeLa [3]) read?
**A.** The EC50 was 5000 nM.

**Q.** Which Activity (HeLa [1]) does the source give for `COC(=O)[C@@H](NC(=O)[C@@H](N)CSC(c1ccccc1)(c1ccccc1)c1ccccc1)C(C)C` (H-Cys(Trt)-Val-OMe) here?
**A.** The Activity was 21.8%.

**Q.** And the EC50 (HeLa [3])?
**A.** The EC50 was 3500 nM.

**Q.** Which GI50 (cells) does the source give for `N[C@@H](CSC(c1ccccc1)(c1ccccc1)c1ccccc1)C(=O)O` [S-TRITYL-L-CYSTEINE] here?
**A.** Its GI50 is 1310 nM.

**Q.** And the Activity (HeLa [1])?
**A.** The Activity was 75.8%.

**Q.** And the Activity (HeLa [2])?
**A.** The Activity was 23.1%.

**Q.** And the EC50 (HeLa [5])?
**A.** The EC50 was 1700 nM.

**Q.** What about the EC50 (HeLa [3]) of the same compound?
**A.** The EC50 was 700 nM.
